Experimental data: ChEMBL document CHEMBL3351861, “New synthetic sulfone derivatives inhibit growth, adhesion and the leucine arylamidase APE2 gene expression of Candida albicans in vitro” (2015)

Assays:
Assay type in all cases: functional
Details in all cases: read-out: GI
Candida albicans [1] = experiment: Antifungal activity against Candida albicans CAI4 expressing delta-cph1 gene assessed as growth inhibition at 1 ug/ml by CLSI M27-A3 method
Summary of the method: (§1)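 CLSI M27-A3 broth microdilution in RPMI, read after 48 h. Strains pre-grown 18 h in YEPD at 30°C. Final inoculum 0.5×10^2–2.5×10^3 cells/ml. Two-fold dilutions in RPMI came from a 1600 µg/ml stock in water with 9% DMSO; final DMSO was 0.09%. OD405 read, % inhibition = 100 − (CTW−SCW)/(GCW−SCW). Triplicate on three occasions, mean±SD.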

Candida albicans [2] = experiment: Antifungal activity against Candida albicans 90028 assessed as growth inhibition at 1 ug/ml by CLSI M27-A3 method; summary of the method: as §1
Candida albicans [3] = experiment: Antifungal activity against Candida albicans CAI4 expressing delta-cph1/delta-efg1 gene assessed as growth inhibition at 1 ug/ml by CLSI M27-A3 method; summary of the method: as §1
Candida albicans [4] = experiment: Antifungal activity against Candida albicans CAI4 expressing delta-cph1 (CPH1) gene assessed as growth inhibition at 1 ug/ml by CLSI M27-A3 method; summary of the method: as §1
Candida albicans [5] = experiment: Antifungal activity against Candida albicans CAI4 expressing delta-efg1 gene assessed as growth inhibition at 1 ug/ml by CLSI M27-A3 method
Summary of the method: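 CLSI M27-A3 broth microdilution in RPMI. Final inoculum 0.5×10^2 to 2.5×10^3 cells/ml. Seven two-fold concentrations from 0.25 to 16 µg/ml, with DMSO held at 0.09% (v/v) in all wells. Compound-free growth controls and sterility controls are run for each strain. […] Triplicate on three occasions.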

Candida albicans [6] = experiment: Antifungal activity against Candida albicans CAI4 expressing delta-cph1/delta-efg1 (EFG1) gene assessed as growth inhibition at 1 ug/ml by CLSI M27-A3 method; summary of the method: as §1
Candida albicans [7] = experiment: Antifungal activity against Candida albicans CAI4 expressing delta-efg1 (EFG1) gene assessed as growth inhibition at 1 ug/ml by CLSI M27-A3 method; summary of the method: as §1

Measured: inhibition of growth at 1 µg/mL

C[C@@H]1[C@H](O)[C@@H](C)/C=C/C=C/C=C/C=C/C=C/C=C/C=C/[C@H](O[C@@H]2O[C@H](C)[C@@H](O)[C@H](N)[C@@H]2O)C[C@@H]2O[C@](O)(C[C@@H](O)C[C@@H](O)[C@H](O)CC[C@@H](O)C[C@@H](O)CC(=O)O[C@H]1C)C[C@H](O)[C@H]2C(=O)O [AMPHOTERICIN B]
100%: all assays above
